Measurements collected from several papers.
Protocols differ between the studies behind these lines. Converted amounts (≈) assume the structure as drawn.

Cc1c2c(nn1C)CSCc1cc(n(C)n1)CSc1cc(c3ccccc3c1)OCCCc1c(C(=O)O)n(C)c3c-2c(Cl)ccc13 — MIC50 (Enterococcus faecium; microbial growth, broth dilution; clinical isolate): 12.5 µM (≈ 8.4 µg/mL)
O=c1[nH]c(CCl)nc2scc(-c3cccc(F)c3)c12 — EC50 (Trypanosoma brucei; parasite growth, ATP luminescence; 48 h): 1100 nM
C[C@@H]1[C@H](O)[C@@H](C)/C=C/C=C/C=C/C=C/C=C/C=C/C=C/[C@H](O[C@@H]2O[C@H](C)[C@@H](O)[C@H](N)[C@@H]2O)C[C@@H]2O[C@](O)(C[C@@H](O)C[C@@H](O)[C@H](O)CC[C@@H](O)C[C@@H](O)CC(=O)O[C@H]1C)C[C@H](O)[C@H]2C(=O)O — MIC (Candida albicans; microbial growth, broth dilution; SP3902; 48 h): < 0.25 µM
FC(F)(F)c1cc(Nc2ncnc3ccc(-c4cccc(N5CCOCC5)c4)cc23)ccc1Cl — GI50 (Trypanosoma brucei; parasite growth, SYBR Green; 48 h): 50 nM
CCOC(=O)c1cnc2c([N+](=O)[O-])cc(C(F)(F)F)cc2c1NCCc1ccccc1 — EC50 (Trypanosoma brucei; parasite growth, resazurin; 72 h): > 10000 nM
COc1c(N2C[C@@H]3CCCN[C@@H]3C2)c(F)cc2c(=O)c(C(=O)O)cn(C3CC3)c12 — MIC90 (Enterococcus faecium; microbial growth; clinical isolate): 64 µg/mL (≈ 159 µM)
O=[N+]([O-])c1ccc(Nc2ncnc3ccc(-c4cccc(N5CCOCC5)c4)cc23)cc1C(F)(F)F — GI50 (Trypanosoma brucei; parasite growth, SYBR Green; 48 h): 8.4 nM
CC(=O)N1CCN(c2ccc(OCC3COC(Cn4ccnc4)(c4ccc(Cl)cc4Cl)O3)cc2)CC1 (stereo not drawn) — MIC (Candida albicans; microbial growth, broth dilution; SP3903; 48 h): 2 µM
CC(=O)NC[C@H]1CN(c2ccc(N3CCOCC3)c(F)c2)C(=O)O1 — MIC90 (Enterococcus faecium; microbial growth; clinical isolate): 2 µg/mL (≈ 5.93 µM)
c1cc(-c2ccc3ncnc(Nc4ncco4)c3c2)nc(N2CCOCC2)c1 — GI50 (Trypanosoma brucei; parasite growth, SYBR Green; 48 h): 190 nM
C/C(=N\CCNCC/N=C(\C)c1c(O)c2ccccc2oc1=O)c1c(O)c2ccccc2oc1=O — MIC (Penicillium verrucosum; microbial growth, broth dilution; 48 h): 125 µg/mL
CN1CCN(c2cccc(-c3ccc4ncnc(Nc5ccc(Cl)c(Cl)c5)c4c3)c2)CC1 — GI50 (Trypanosoma brucei; parasite growth, SYBR Green; 48 h): 290 nM
C/C(=N\NC(=O)/N=C(\C)c1c(O)c2ccccc2oc1=O)c1c(O)c2ccccc2oc1=O — MIC (Penicillium verrucosum; microbial growth, broth dilution; 48 h): 62.5 µg/mL
CCOC(=O)c1cnc2c([N+](=O)[O-])cc(C(F)(F)F)cc2c1NCCCn1ccnc1 — EC50 (Trypanosoma brucei; parasite growth, resazurin; 72 h): 8000 nM
O=c1[nH]c(CCl)nc2scc(-c3ccccc3F)c12 — EC50 (Trypanosoma brucei; parasite growth, ATP luminescence; 48 h): 800 nM
CCCS(=O)(=O)Oc1cc(C=NNC(=O)CSc2nc3c(C)cccc3c(=O)n2-c2ccccc2)ccc1OC — inhibition zone (Candida albicans; microbial growth, well diffusion; 20 µg/mL): 2 mm
c1cc(-c2ccc3ncnc(Nc4ncco4)c3c2)nc(N2CCOCC2)n1 — GI50 (Trypanosoma brucei; parasite growth, SYBR Green; 48 h): 230 nM
C/C(=N\C(=S)/N=C(\C)c1c(O)c2ccccc2oc1=O)c1c(O)c2ccccc2oc1=O — MIC (Penicillium verrucosum; microbial growth, broth dilution; 48 h): 1.95 µg/mL
CN1CCN(c2cccc(-c3ccc4ncnc(Nc5ncco5)c4c3)c2)CC1 — GI50 (Trypanosoma brucei; parasite growth, SYBR Green; 48 h): 1700 nM
CC(=O)N1CCN(c2ccc(OCC3COC(Cn4ccnc4)(c4ccc(Cl)cc4Cl)O3)cc2)CC1 (stereo not drawn) — MIC (Penicillium verrucosum; microbial growth, broth dilution; 48 h): 3.9 µg/mL
CC1(C)S[C@@H]2[C@H](NC(=O)[C@H](N)c3ccccc3)C(=O)N2[C@H]1C(=O)O — MIC90 (Enterococcus faecium; microbial growth; clinical isolate): > 128 µg/mL
C/C(=N\CCNCCNCC/N=C(\C)c1c(O)c2ccccc2oc1=O)c1c(O)c2ccccc2oc1=O — MIC (Penicillium verrucosum; microbial growth, broth dilution; 48 h): 31.2 µg/mL
OC(Cn1cncn1)(Cn1cncn1)c1ccc(F)cc1F — MIC (Candida albicans; microbial growth, broth dilution; SP3876; 48 h): 16 µM
c1cc(-c2ccc3ncnc(NC4CCOCC4)c3c2)cc(N2CCOCC2)c1 — GI50 (Trypanosoma brucei; parasite growth, SYBR Green; 48 h): 3000 nM
O=c1[nH]c(CCl)nc2scc(-c3ccc(F)cc3)c12 — EC50 (Trypanosoma brucei; parasite growth, ATP luminescence; 48 h): 1500 nM
Clc1cccc(Nc2ncnc3ccc(-c4cccc(N5CCOCC5)c4)cc23)c1 — GI50 (Trypanosoma brucei; parasite growth, SYBR Green; 48 h): 380 nM
O=c1[nH]c(CCl)nc2scc(-c3ccccc3)c12 — EC50 (Trypanosoma brucei; parasite growth, ATP luminescence; 48 h): 1400 nM
